Data on 5 molecules can be found in ChEMBL document CHEMBL1138767, “Macrocyclic inhibitors for peptide deformylase: a structure-activity relationship study of the ring size” (J Med Chem, 2004).

Values after ≈ are worked out from the molar mass of the structure shown.

Matrix metalloproteinase-9 (Homo sapiens), sequence (P14780 whole entry): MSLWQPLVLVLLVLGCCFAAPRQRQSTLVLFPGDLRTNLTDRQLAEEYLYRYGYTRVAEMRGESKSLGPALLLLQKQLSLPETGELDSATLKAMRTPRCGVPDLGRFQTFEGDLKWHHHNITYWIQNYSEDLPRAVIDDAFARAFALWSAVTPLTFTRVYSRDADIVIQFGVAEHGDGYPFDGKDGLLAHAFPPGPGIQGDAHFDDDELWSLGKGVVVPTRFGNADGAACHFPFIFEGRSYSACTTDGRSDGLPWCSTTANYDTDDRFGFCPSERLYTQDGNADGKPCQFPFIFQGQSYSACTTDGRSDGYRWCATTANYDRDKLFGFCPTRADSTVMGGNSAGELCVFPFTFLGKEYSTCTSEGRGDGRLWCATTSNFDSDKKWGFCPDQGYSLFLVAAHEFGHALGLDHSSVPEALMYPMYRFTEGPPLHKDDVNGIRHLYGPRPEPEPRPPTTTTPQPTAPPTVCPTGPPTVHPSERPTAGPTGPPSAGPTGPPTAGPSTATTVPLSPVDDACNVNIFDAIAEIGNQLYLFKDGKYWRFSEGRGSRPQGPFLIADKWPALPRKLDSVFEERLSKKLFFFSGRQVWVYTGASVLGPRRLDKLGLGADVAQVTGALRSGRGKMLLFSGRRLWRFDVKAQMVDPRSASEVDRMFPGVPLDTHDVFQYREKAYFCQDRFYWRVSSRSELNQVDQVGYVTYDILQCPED

The first assay concerns the target T1, Peptide deformylase (Escherichia coli, UniProt Q9JN24).
T1 sequence (Q9JN24 whole entry): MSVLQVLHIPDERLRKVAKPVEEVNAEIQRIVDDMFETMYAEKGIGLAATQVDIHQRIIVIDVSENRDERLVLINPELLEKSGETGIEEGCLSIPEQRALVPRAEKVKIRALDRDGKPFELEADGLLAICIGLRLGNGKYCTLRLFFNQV
The assay can be described thus: Inhibitory effect against Escherichia coli peptide deformylase (PDF) by DPPI assay.
Conditions: not given
In a few lines:
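E. coli PDF (Co(II) cofactor) assayed continuously at room temperature in 50 mM Hepes, 10 mM NaCl, 5 mM DTT, pH 7.0. Read at 360 nm, initial rates from <30 s, no-PDF background subtracted. K_I from Michaelis–Menten fit.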
For `CC(C)(C)[C@@H]1NC(=O)[C@@H](CN(O)C=O)CCCCCCCCCCNC1=O`, affinity was put at a Ki of 96 nM.
Still for that read-out and setting: to `CCCC[C@H](CN(O)C=O)C(=O)N[C@H](C(=O)N(C)C)C(C)(C)C` belongs 11 nM.
On the same count and under the same terms, in the case of `CCCC[C@H](CN(O)C=O)C(=O)N[C@@H](CCCCN)C(=O)Nc1ccccc1` it was 23 nM.
Still for that read-out and setting: in the case of `NCCCC[C@@H]1NC(=O)[C@@H](CN(O)C=O)CCCCCCCCCNC1=O` it was 92 nM; in that of `CC(C)(C)[C@@H]1NC(=O)[C@@H](CN(O)C=O)CCCCCCCCNC1=O`, 63 nM.

A further assay deals with T2, Peptide deformylase (Escherichia coli) (UniProt Q9JN24).
T2 sequence (whole entry): T1 sequence (Q9JN24 whole entry)
As to the kind of experiment: The inhibition constant was measured against Escherichia coli PDF (Peptide deformylase) by diluting a preformed EI* complex into a assay buffer containing f-Met-Lys-AMC and DPPI.
Conditions: not given
The procedure, abridged: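 E. coli PDF (Co(II) form) at 40–160 nM and inhibitor at 80–200 nM, preincubated 2 h on ice in 50 mM Hepes pH 7.0, 10 mM NaCl, 5 mM DTT with 100 µM BSA. Then diluted 10-fold into the same buffer with 270 µM f-Met-Lys-AMC and 0.1 U DPPI. Recovery of activity followed continuously at 360 nm; k6 taken from progress curves.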
For the molecule `CC(C)(C)[C@@H]1NC(=O)[C@@H](CN(O)C=O)CCCCCCCCCCNC1=O`, the K6 was 0.0037 min⁻¹.
Same read-out and setting: to `CCCC[C@H](CN(O)C=O)C(=O)N[C@H](C(=O)N(C)C)C(C)(C)C` belongs “No Slow-Binding Behaviour”.
Regarding `CCCC[C@H](CN(O)C=O)C(=O)N[C@@H](CCCCN)C(=O)Nc1ccccc1`, the K6 entry is “No Slow-Binding Behaviour”.
`NCCCC[C@@H]1NC(=O)[C@@H](CN(O)C=O)CCCCCCCCCNC1=O` had a K6 of 0.0042 min⁻¹.
`CC(C)(C)[C@@H]1NC(=O)[C@@H](CN(O)C=O)CCCCCCCCNC1=O` returned a K6 of 0.0061 min⁻¹.

The target in a further assay is T2, Peptide deformylase (Escherichia coli). As to the kind of experiment: Inhibition constant against Escherichia coli Peptide deformylase (PDF).
Conditions: not given
`CC(C)(C)[C@@H]1NC(=O)[C@@H](CN(O)C=O)CCCCCCCCCCNC1=O` had a K5 of 1.6 min⁻¹.
For `CCCC[C@H](CN(O)C=O)C(=O)N[C@H](C(=O)N(C)C)C(C)(C)C`, the K5 entry is “No Slow-Binding Behaviour”.
On the same count and under the same terms, in the case of `CCCC[C@H](CN(O)C=O)C(=O)N[C@@H](CCCCN)C(=O)Nc1ccccc1` it was “No Slow-Binding Behaviour”.
The molecule `NCCCC[C@@H]1NC(=O)[C@@H](CN(O)C=O)CCCCCCCCCNC1=O` had a K5 of 0.12 min⁻¹.
With `CC(C)(C)[C@@H]1NC(=O)[C@@H](CN(O)C=O)CCCCCCCCNC1=O`, the K5 is 0.02 min⁻¹.

The target in the next assay is T3, Interstitial collagenase (Homo sapiens) (UniProt P03956).
T3 sequence (whole entry): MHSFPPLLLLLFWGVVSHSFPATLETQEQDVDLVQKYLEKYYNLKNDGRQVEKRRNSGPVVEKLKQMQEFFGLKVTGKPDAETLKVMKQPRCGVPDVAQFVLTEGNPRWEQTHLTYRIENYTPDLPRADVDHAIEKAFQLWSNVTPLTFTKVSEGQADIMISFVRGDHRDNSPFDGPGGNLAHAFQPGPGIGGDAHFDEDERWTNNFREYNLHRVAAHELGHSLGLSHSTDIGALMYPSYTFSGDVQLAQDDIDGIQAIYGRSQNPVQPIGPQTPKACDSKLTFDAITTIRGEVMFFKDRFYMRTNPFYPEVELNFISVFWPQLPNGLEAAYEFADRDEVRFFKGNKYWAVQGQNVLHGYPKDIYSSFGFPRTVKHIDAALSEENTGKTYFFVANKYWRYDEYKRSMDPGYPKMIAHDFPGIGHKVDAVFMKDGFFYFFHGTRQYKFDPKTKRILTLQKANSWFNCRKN
As to the kind of experiment: Inhibition of MMP-1 (matrix metalloprotease) at 10 uM.
Conditions: not given
The procedure, abridged: (§1)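 Human MMP-1, -2, -3 or -9 (0.10 µg, added last to start the reaction) in 100 mM Tris, 100 mM NaCl, 10 mM CaCl2, 0.04% Brij-35. Contained 15 µM fluorogenic peptide substrate (Mca-P-K-G-Dpa-A-R-NH2 for MMP-1/-2) and inhibitor at 0, 1 or 10 µM. Remaining activity monitored continuously by fluorescence, excitation 320 nm, emission 405 nm.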
In the case of `CCCC[C@H](CN(O)C=O)C(=O)N[C@@H](CCCCN)C(=O)Nc1ccccc1`, the inhibition (in general, how much of the control response was suppressed) was determined as 97%.
Same read-out and setting: to `CC(C)(C)[C@@H]1NC(=O)[C@@H](CN(O)C=O)CCCCCCCCNC1=O` belongs 1%.

The next assay has as its target Matrix metalloproteinase-9 (Homo sapiens) (UniProt P14780). As to the kind of experiment: Inhibition of MMP-9 (matrix metalloprotease) at 10 uM.
Conditions: not given
In a few lines:
as §1
`CCCC[C@H](CN(O)C=O)C(=O)N[C@@H](CCCCN)C(=O)Nc1ccccc1` came in with an inhibition of 89%.
The molecule `CC(C)(C)[C@@H]1NC(=O)[C@@H](CN(O)C=O)CCCCCCCCNC1=O` had an inhibition of 11%.

The test system of the next assay is Escherichia coli. As to the kind of experiment: The compound was tested in vitro for antibacterial activity against Escherichia coli. The class given is functional.
Conditions: not given
In a few lines: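 Broth microdilution per NCCLS M7-A5 in cation-adjusted Mueller–Hinton broth; 5% lysed horse blood added for streptococci, Haemophilus Test Medium for Haemophilus. Inoculum ~5 × 10^5 CFU/mL from 16–20 h plate cultures. Twofold dilutions, final 0.03–32 µg/mL. Incubated 16–20 h at 35–37 °C (Haemophilus and Streptococcus: 24 h, 5% CO2). MIC is the lowest concentration with no visible growth, read visually.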
In the case of `CC(C)(C)[C@@H]1NC(=O)[C@@H](CN(O)C=O)CCCCCCCCCCNC1=O`, the MIC90 – broadly, the lowest concentration that inhibits either 90% of growth or 90% of the strains tested, depending on the study – was over 12 µg/mL.
The molecule `NCCCC[C@@H]1NC(=O)[C@@H](CN(O)C=O)CCCCCCCCCNC1=O` displayed an MIC90 of 4 µg/mL (≈ 10.4 µM).
In turn, `CC(C)(C)[C@@H]1NC(=O)[C@@H](CN(O)C=O)CCCCCCCCNC1=O` registered an MIC90 of over 24 µg/mL.

In another assay the target is T1, Peptide deformylase. The assay can be described thus: Inhibitory effect against Escherichia coli peptide deformylase (PDF) by AAP assay.
Conditions: not given
In a few lines:
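E. coli PDF (Co(II) cofactor) 8 nM preincubated with 0–300 nM inhibitor 2 h on ice in 50 mM Hepes pH 7.0, 150 mM NaCl, 100 μM BSA. Reaction started at room temperature with 80 μM f-ML-pNA for 10 min, heat-quenched at 95 °C, then coupled with AAP. A405 measured, no-PDF background subtracted, conversion <20%. K_I* from Michaelis–Menten fit.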
On to `CCCC[C@H](CN(O)C=O)C(=O)N[C@H](C(=O)N(C)C)C(C)(C)C`, for which the Ki (in general, the dissociation constant of the complex between target and ligand, obtained from inhibition or displacement) is “No Slow-Binding Behaviour”.
The same measure, in the same setting: to `CCCC[C@H](CN(O)C=O)C(=O)N[C@@H](CCCCN)C(=O)Nc1ccccc1` belongs “No Slow-Binding Behaviour”.

Staying with this assay, now noted: read-out: Ki.
As for `CC(C)(C)[C@@H]1NC(=O)[C@@H](CN(O)C=O)CCCCCCCCCCNC1=O`, the Ki was 0.23 nM.
Same read-out and setting: to `NCCCC[C@@H]1NC(=O)[C@@H](CN(O)C=O)CCCCCCCCCNC1=O` belongs 3 nM; to `CC(C)(C)[C@@H]1NC(=O)[C@@H](CN(O)C=O)CCCCCCCCNC1=O`, 13.7 nM.

A further assay deals with Bacillus subtilis. As to the kind of experiment: The compound was tested in vitro for antibacterial activity against Bacillus subtilis.
Conditions: not given
In turn, `CC(C)(C)[C@@H]1NC(=O)[C@@H](CN(O)C=O)CCCCCCCCCCNC1=O` returned an MIC90 of 0.2 µg/mL (≈ 0.521 µM).
`NCCCC[C@@H]1NC(=O)[C@@H](CN(O)C=O)CCCCCCCCCNC1=O` came in with an MIC90 of about 8 µg/mL (≈ 20.8 µM).
In turn, `CC(C)(C)[C@@H]1NC(=O)[C@@H](CN(O)C=O)CCCCCCCCNC1=O` registered an MIC90 of 1.4 µg/mL (≈ 3.94 µM).

The next assay concerns the target Matrix metalloproteinase-9 (Homo sapiens) (UniProt P14780). The assay can be described thus: Inhibition of MMP-9 (matrix metalloprotease) at 1 uM.
Conditions: not given
In a few lines:
as §1
Regarding `CCCC[C@H](CN(O)C=O)C(=O)N[C@@H](CCCCN)C(=O)Nc1ccccc1`, the inhibition worked out at 54%.
On the same count and under the same terms, in the case of `CC(C)(C)[C@@H]1NC(=O)[C@@H](CN(O)C=O)CCCCCCCCNC1=O` it was 8%.

The target of another assay is Stromelysin-1 (Homo sapiens) (UniProt P08254). As to the kind of experiment: Inhibition of MMP-3 (matrix metalloprotease) at 1 uM.
Stromelysin-1 (Homo sapiens), sequence (P08254 100-477 limits assumed): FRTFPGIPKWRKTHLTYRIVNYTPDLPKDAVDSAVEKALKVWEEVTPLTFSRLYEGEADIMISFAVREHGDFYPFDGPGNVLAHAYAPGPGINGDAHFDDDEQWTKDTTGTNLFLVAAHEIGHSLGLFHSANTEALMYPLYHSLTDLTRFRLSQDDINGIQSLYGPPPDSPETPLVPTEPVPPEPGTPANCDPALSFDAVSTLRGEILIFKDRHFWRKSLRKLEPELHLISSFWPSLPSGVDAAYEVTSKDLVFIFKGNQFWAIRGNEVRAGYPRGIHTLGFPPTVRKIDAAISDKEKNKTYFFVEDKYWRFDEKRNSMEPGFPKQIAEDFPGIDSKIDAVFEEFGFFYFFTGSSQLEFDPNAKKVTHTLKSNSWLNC
Conditions: not given
In a few lines:
as §1
Turning to `CCCC[C@H](CN(O)C=O)C(=O)N[C@@H](CCCCN)C(=O)Nc1ccccc1`, the inhibition stood at 68%.
In the case of `CC(C)(C)[C@@H]1NC(=O)[C@@H](CN(O)C=O)CCCCCCCCNC1=O`, the inhibition was 3%.

In the next assay the target is 72 kDa type IV collagenase (Homo sapiens) (UniProt P08253). The assay can be described thus: Inhibition of MMP-2 (matrix metalloprotease) at 1 uM.
72 kDa type IV collagenase (Homo sapiens), sequence (P08253 110-660 limits assumed): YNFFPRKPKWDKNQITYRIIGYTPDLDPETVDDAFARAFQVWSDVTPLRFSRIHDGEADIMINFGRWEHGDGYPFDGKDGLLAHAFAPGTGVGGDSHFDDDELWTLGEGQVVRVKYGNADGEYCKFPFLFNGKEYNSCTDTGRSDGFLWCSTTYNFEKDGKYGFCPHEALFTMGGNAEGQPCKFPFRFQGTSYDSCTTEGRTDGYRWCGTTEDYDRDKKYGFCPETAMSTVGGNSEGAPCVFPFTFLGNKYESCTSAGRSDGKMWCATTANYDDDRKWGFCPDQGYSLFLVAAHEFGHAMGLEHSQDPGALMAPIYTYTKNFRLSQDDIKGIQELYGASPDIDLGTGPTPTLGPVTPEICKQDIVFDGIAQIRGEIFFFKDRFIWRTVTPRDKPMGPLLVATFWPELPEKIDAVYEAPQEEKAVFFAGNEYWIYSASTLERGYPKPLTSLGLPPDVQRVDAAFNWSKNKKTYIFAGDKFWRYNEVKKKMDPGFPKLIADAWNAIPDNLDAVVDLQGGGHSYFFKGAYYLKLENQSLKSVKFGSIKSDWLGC
Conditions: not given
The procedure, abridged: as §1
For `CCCC[C@H](CN(O)C=O)C(=O)N[C@@H](CCCCN)C(=O)Nc1ccccc1`, the inhibition was 34%.
The same measure, in the same setting: to `CC(C)(C)[C@@H]1NC(=O)[C@@H](CN(O)C=O)CCCCCCCCNC1=O` belongs 10%.

Another assay deals with T3, Interstitial collagenase (Homo sapiens). As to the kind of experiment: Inhibition of MMP-1 (matrix metalloprotease) at 1 uM.
Conditions: not given
The procedure, abridged:
as §1
The molecule `CCCC[C@H](CN(O)C=O)C(=O)N[C@@H](CCCCN)C(=O)Nc1ccccc1` yielded an inhibition of 50%.
Still for that read-out and setting: in the case of `CC(C)(C)[C@@H]1NC(=O)[C@@H](CN(O)C=O)CCCCCCCCNC1=O` it was 0%.

The next assay deals with Stromelysin-1 (Homo sapiens) (UniProt P08254). The assay can be described thus: Inhibition of MMP-3 (matrix metalloprotease) at 10 uM.
Conditions: not given
In a few lines:
as §1
Molecule `CCCC[C@H](CN(O)C=O)C(=O)N[C@@H](CCCCN)C(=O)Nc1ccccc1` returned an inhibition of 73%.
Same read-out and setting: to `CC(C)(C)[C@@H]1NC(=O)[C@@H](CN(O)C=O)CCCCCCCCNC1=O` belongs 20%.

In another assay the target is 72 kDa type IV collagenase (Homo sapiens) (UniProt P08253). The assay can be described thus: Inhibition of MMP-2 (matrix metalloprotease) at 10 uM.
Conditions: not given
The procedure, abridged:
as §1
`CCCC[C@H](CN(O)C=O)C(=O)N[C@@H](CCCCN)C(=O)Nc1ccccc1` returned an inhibition of 55%.
Still for that read-out and setting: in the case of `CC(C)(C)[C@@H]1NC(=O)[C@@H](CN(O)C=O)CCCCCCCCNC1=O` it was 15%.
